# Measured values reported in ChEMBL document CHEMBL4689842, “EUbOPEN Chemogenomics Library wave 1” (2021).
# Tested on: U2OS
# Experiment: Multiplex assay against U2OS
# Assay type: toxicity, cell-based
# Settings: human
# Method in brief: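 Phenotypes for tubulin, mitochondrial mass and membrane permeability are expressed as per cents of healthy-nucleus cells. Cells were stained live at seeding with Hoechst33342, BioTracker Green Microtubule Cytoskeleton Dye, MitoTracker Red and Annexin V Alexa Fluor 680, then imaged after compound addition on a CQ1 microscope at 37°C and 5% CO2. Machine-learning gating in CellPathfinder separated Hoechst high-intensity objects from normal cells, divided normal cells by nuclear state (healthy, pyknosed, fragmented) and divided pyknosed cells into mitotic or apoptotic.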
# [1] = 12 h, 1 µM, compound concentration 1 uM, replicate 1
# [2] = 12 h, 1 µM, compound concentration 1 uM, replicate 2
# [3] = 12 h, 10 µM, compound concentration 10 uM, replicate 1
# [4] = 12 h, 10 µM, compound concentration 10 uM, replicate 2
# [5] = 24 h, 1 µM, compound concentration 1 uM, replicate 1
# [6] = 24 h, 1 µM, compound concentration 1 uM, replicate 2
# [7] = 24 h, 10 µM, compound concentration 10 uM, replicate 1
# [8] = 24 h, 10 µM, compound concentration 10 uM, replicate 2
# [9] = 48 h, 1 µM, compound concentration 1 uM, replicate 1
# [10] = 48 h, 1 µM, compound concentration 1 uM, replicate 2
# [11] = 48 h, 10 µM, compound concentration 10 uM, replicate 1
# [12] = 48 h, 10 µM, compound concentration 10 uM, replicate 2
compound,measurement,setting,value
O=C(Cc1ccc(-c2ccc(OCCN3CCOCC3)cc2)cn1)NCc1ccccc1 [TIRBANIBULIN],Population Apoptotic (%),[1],52%
same,Population Fragmented Nuclei (%),[1],10%
same,Population Healthy Nuclei (%),[1],76%
same,Population Hoechst High Intensity Objects (%),[1],7%
same,Population Membrane Permeable-Phenotype (%),[1],8%
same,Population Mitochondria Different-Phenotype (%),[1],20%
same,Population Mitotic Cells (%),[1],47%
same,Population Normal (%),[1],92%
same,Population Pyknosed Nuclei (%),[1],12%
same,Population Tubulin-Different-Phenotype (%),[1],19%
same,Total Cell Count,[1],172
same,Population Apoptotic (%),[2],0%
same,Population Fragmented Nuclei (%),[2],5%
same,Population Healthy Nuclei (%),[2],90%
same,Population Hoechst High Intensity Objects (%),[2],12%
same,Population Membrane Permeable-Phenotype (%),[2],9%
same,Population Mitochondria Different-Phenotype (%),[2],21%
same,Population Mitotic Cells (%),[2],100%
same,Population Normal (%),[2],87%
same,Population Pyknosed Nuclei (%),[2],4%
same,Population Tubulin-Different-Phenotype (%),[2],12%
same,Total Cell Count,[2],108
same,Population Apoptotic (%),[3],21%
same,Population Fragmented Nuclei (%),[3],10%
same,Population Healthy Nuclei (%),[3],72%
same,Population Hoechst High Intensity Objects (%),[3],10%
same,Population Membrane Permeable-Phenotype (%),[3],8%
same,Population Mitochondria Different-Phenotype (%),[3],16%
same,Population Mitotic Cells (%),[3],78%
same,Population Normal (%),[3],89%
same,Population Pyknosed Nuclei (%),[3],16%
same,Population Tubulin-Different-Phenotype (%),[3],10%
same,Total Cell Count,[3],169
same,Population Apoptotic (%),[4],50%
same,Population Fragmented Nuclei (%),[4],13%
same,Population Healthy Nuclei (%),[4],78%
same,Population Membrane Permeable-Phenotype (%),[4],4%
same,Population Mitochondria Different-Phenotype (%),[4],19%
same,Population Mitotic Cells (%),[4],50%
same,Population Pyknosed Nuclei (%),[4],7%
same,Population Tubulin-Different-Phenotype (%),[4],12%
same,Total Cell Count,[4],81
same,Population Apoptotic (%),[5],34%
same,Population Fragmented Nuclei (%),[5],20%
same,Population Healthy Nuclei (%),[5],50%
same,Population Hoechst High Intensity Objects (%),[5],8%
same,Population Membrane Permeable-Phenotype (%),[5],9%
same,Population Mitochondria Different-Phenotype (%),[5],35%
same,Population Mitotic Cells (%),[5],65%
same,Population Normal (%),[5],91%
same,Population Pyknosed Nuclei (%),[5],29%
same,Population Tubulin-Different-Phenotype (%),[5],21%
same,Total Cell Count,[5],227
same,Population Apoptotic (%),[6],61%
same,Population Fragmented Nuclei (%),[6],16%
same,Population Healthy Nuclei (%),[6],66%
same,Population Hoechst High Intensity Objects (%),[6],9%
same,Population Membrane Permeable-Phenotype (%),[6],6%
same,Population Mitochondria Different-Phenotype (%),[6],44%
same,Population Mitotic Cells (%),[6],38%
same,Population Normal (%),[6],90%
same,Population Pyknosed Nuclei (%),[6],17%
same,Population Tubulin-Different-Phenotype (%),[6],10%
same,Total Cell Count,[6],155
same,Population Apoptotic (%),[7],34%
same,Population Fragmented Nuclei (%),[7],15%
same,Population Healthy Nuclei (%),[7],64%
same,Population Hoechst High Intensity Objects (%),[7],8%
same,Population Membrane Permeable-Phenotype (%),[7],8%
same,Population Mitochondria Different-Phenotype (%),[7],46%
same,Population Mitotic Cells (%),[7],65%
same,Population Normal (%),[7],91%
same,Population Pyknosed Nuclei (%),[7],20%
same,Population Tubulin-Different-Phenotype (%),[7],11%
same,Total Cell Count,[7],160
same,Population Apoptotic (%),[8],66%
same,Population Fragmented Nuclei (%),[8],19%
same,Population Healthy Nuclei (%),[8],57%
same,Population Hoechst High Intensity Objects (%),[8],10%
same,Population Membrane Permeable-Phenotype (%),[8],10%
same,Population Mitochondria Different-Phenotype (%),[8],40%
same,Population Mitotic Cells (%),[8],33%
same,Population Normal (%),[8],89%
same,Population Pyknosed Nuclei (%),[8],23%
same,Population Tubulin-Different-Phenotype (%),[8],13%
same,Total Cell Count,[8],82
same,Population Apoptotic (%),[9],67%
same,Population Fragmented Nuclei (%),[9],24%
same,Population Healthy Nuclei (%),[9],40%
same,Population Hoechst High Intensity Objects (%),[9],9%
same,Population Membrane Permeable-Phenotype (%),[9],7%
same,Population Mitochondria Different-Phenotype (%),[9],39%
same,Population Mitotic Cells (%),[9],32%
same,Population Normal (%),[9],90%
same,Population Pyknosed Nuclei (%),[9],35%
same,Population Tubulin-Different-Phenotype (%),[9],25%
same,Total Cell Count,[9],340
same,Population Apoptotic (%),[10],75%
same,Population Fragmented Nuclei (%),[10],22%
same,Population Healthy Nuclei (%),[10],45%
same,Population Hoechst High Intensity Objects (%),[10],11%
same,Population Membrane Permeable-Phenotype (%),[10],29%
same,Population Mitochondria Different-Phenotype (%),[10],64%
same,Population Mitotic Cells (%),[10],25%
same,Population Normal (%),[10],88%
same,Population Pyknosed Nuclei (%),[10],32%
same,Population Tubulin-Different-Phenotype (%),[10],35%
same,Total Cell Count,[10],239
same,Population Apoptotic (%),[11],64%
same,Population Fragmented Nuclei (%),[11],24%
same,Population Healthy Nuclei (%),[11],32%
same,Population Hoechst High Intensity Objects (%),[11],10%
same,Population Membrane Permeable-Phenotype (%),[11],15%
same,Population Mitochondria Different-Phenotype (%),[11],63%
same,Population Mitotic Cells (%),[11],35%
same,Population Normal (%),[11],89%
same,Population Pyknosed Nuclei (%),[11],43%
same,Population Tubulin-Different-Phenotype (%),[11],22%
same,Total Cell Count,[11],174
same,Population Apoptotic (%),[12],70%
same,Population Fragmented Nuclei (%),[12],23%
same,Population Healthy Nuclei (%),[12],45%
same,Population Hoechst High Intensity Objects (%),[12],11%
same,Population Membrane Permeable-Phenotype (%),[12],44%
same,Population Mitochondria Different-Phenotype (%),[12],68%
same,Population Mitotic Cells (%),[12],29%
same,Population Normal (%),[12],88%
same,Population Pyknosed Nuclei (%),[12],30%
same,Population Tubulin-Different-Phenotype (%),[12],36%
same,Total Cell Count,[12],85
CN1CCN(C(=O)C(C)(C)c2ccc(C(=O)Nc3cn4cc(-c5cc(C(C)(C)C)cc(C(C)(C)C)c5)ccc4n3)cc2)CC1 [T3-CLK-N],Population Apoptotic (%),[1],25%
same,Population Fragmented Nuclei (%),[1],8%
same,Population Healthy Nuclei (%),[1],81%
same,Population Hoechst High Intensity Objects (%),[1],8%
same,Population Membrane Permeable-Phenotype (%),[1],18%
same,Population Mitochondria Different-Phenotype (%),[1],20%
same,Population Mitotic Cells (%),[1],75%
same,Population Normal (%),[1],91%
same,Population Pyknosed Nuclei (%),[1],9%
same,Population Tubulin-Different-Phenotype (%),[1],18%
same,Total Cell Count,[1],162
same,Population Apoptotic (%),[2],28%
same,Population Fragmented Nuclei (%),[2],6%
same,Population Healthy Nuclei (%),[2],86%
same,Population Hoechst High Intensity Objects (%),[2],11%
same,Population Membrane Permeable-Phenotype (%),[2],14%
same,Population Mitochondria Different-Phenotype (%),[2],29%
same,Population Mitotic Cells (%),[2],71%
same,Population Normal (%),[2],88%
same,Population Pyknosed Nuclei (%),[2],6%
same,Population Tubulin-Different-Phenotype (%),[2],14%
same,Total Cell Count,[2],72
same,Population Apoptotic (%),[3],27%
same,Population Fragmented Nuclei (%),[3],5%
same,Population Healthy Nuclei (%),[3],87%
same,Population Hoechst High Intensity Objects (%),[3],3%
same,Population Membrane Permeable-Phenotype (%),[3],58%
same,Population Mitochondria Different-Phenotype (%),[3],20%
same,Population Mitotic Cells (%),[3],72%
same,Population Normal (%),[3],96%
same,Population Pyknosed Nuclei (%),[3],6%
same,Population Tubulin-Different-Phenotype (%),[3],34%
same,Total Cell Count,[3],177
same,Population Apoptotic (%),[4],50%
same,Population Fragmented Nuclei (%),[4],16%
same,Population Healthy Nuclei (%),[4],80%
same,Population Hoechst High Intensity Objects (%),[4],15%
same,Population Membrane Permeable-Phenotype (%),[4],56%
same,Population Mitochondria Different-Phenotype (%),[4],38%
same,Population Mitotic Cells (%),[4],50%
same,Population Normal (%),[4],84%
same,Population Pyknosed Nuclei (%),[4],3%
same,Population Tubulin-Different-Phenotype (%),[4],31%
same,Total Cell Count,[4],120
same,Population Apoptotic (%),[5],23%
same,Population Fragmented Nuclei (%),[5],9%
same,Population Healthy Nuclei (%),[5],80%
same,Population Hoechst High Intensity Objects (%),[5],9%
same,Population Membrane Permeable-Phenotype (%),[5],8%
same,Population Mitochondria Different-Phenotype (%),[5],14%
same,Population Mitotic Cells (%),[5],76%
same,Population Normal (%),[5],90%
same,Population Pyknosed Nuclei (%),[5],10%
same,Population Tubulin-Different-Phenotype (%),[5],15%
same,Total Cell Count,[5],175
same,Population Apoptotic (%),[6],33%
same,Population Fragmented Nuclei (%),[6],6%
same,Population Healthy Nuclei (%),[6],89%
same,Population Hoechst High Intensity Objects (%),[6],8%
same,Population Membrane Permeable-Phenotype (%),[6],13%
same,Population Mitochondria Different-Phenotype (%),[6],24%
same,Population Mitotic Cells (%),[6],66%
same,Population Normal (%),[6],91%
same,Population Pyknosed Nuclei (%),[6],4%
same,Population Tubulin-Different-Phenotype (%),[6],16%
same,Total Cell Count,[6],97
same,Population Apoptotic (%),[7],54%
same,Population Fragmented Nuclei (%),[7],9%
same,Population Healthy Nuclei (%),[7],83%
same,Population Hoechst High Intensity Objects (%),[7],2%
same,Population Membrane Permeable-Phenotype (%),[7],53%
same,Population Mitochondria Different-Phenotype (%),[7],27%
same,Population Mitotic Cells (%),[7],45%
same,Population Normal (%),[7],97%
same,Population Pyknosed Nuclei (%),[7],6%
same,Population Tubulin-Different-Phenotype (%),[7],39%
same,Total Cell Count,[7],230
same,Population Apoptotic (%),[8],50%
same,Population Fragmented Nuclei (%),[8],17%
same,Population Healthy Nuclei (%),[8],71%
same,Population Hoechst High Intensity Objects (%),[8],14%
same,Population Membrane Permeable-Phenotype (%),[8],48%
same,Population Mitochondria Different-Phenotype (%),[8],56%
same,Population Mitotic Cells (%),[8],50%
same,Population Normal (%),[8],85%
same,Population Pyknosed Nuclei (%),[8],10%
same,Population Tubulin-Different-Phenotype (%),[8],43%
same,Total Cell Count,[8],144
